{
  "source": "ChEMBL document CHEMBL3414568",
  "about": "“Synthesis and antiproliferative activity of 3-(2-chloroethyl)-5-methyl-6-phenyl-8-(trifluoromethyl)-5,6-dihydropyrazolo[3,4-f][1,2,3,5]tetrazepin-4-(3H)-one” (Eur J Med Chem, 2015)",
  "key": {"[1]": {"tested_on": "WiDr", "assay": "Cytotoxicity against human WiDr cells overexpressing MGMT after 48 hrs by trypan blue staining-based hemocytometric analysis", "type": "functional, cell-based", "method_in_brief": "(§1)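 2 × 10⁵ cells per well in 1 mL complete medium treated with various concentrations from freshly prepared DMSO solution (DMSO ≤0.3% v/v final). After 48 h, trypan blue staining and hemocytometer counting of viable cells, expressed as percentage of control proliferation.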"}, "[2]": {"tested_on": "K562", "assay": "Cell cycle arrest in human K562 cells expressing Bcr-Abl assessed as accumulation at S phase at 30 uM after 48 hrs by propidium iodide staining-based flow cytometry (reference value: 43.19 +/- 7%)", "type": "functional", "method_in_brief": "(§2)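 K562 cells cultured with or without 30 µM compound for 24 h and 48 h. Cells washed once in ice-cold PBS, resuspended at 10⁶/mL in hypotonic propidium iodide solution with nonidet P-40 0.03% (v/v) in 0.1% sodium citrate, 30 min incubation, flow cytometry single-parameter DNA histograms. G0-G1/S/G2-M % calculated on cycling cells only; subG0-G1 % on total cell number.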"}, "[3]": {"tested_on": "K562", "assay": "Cell cycle arrest in human K562 cells expressing Bcr-Abl assessed as accumulation at G2-M phase at 30 uM after 48 hrs by propidium iodide staining-based flow cytometry (reference value: 12.16 +/- 2.2%)", "type": "functional", "method_in_brief": "as §2"}, "[4]": {"assay": "Cytotoxicity against human HL60 cells assessed as growth inhibition after 48 hrs by trypan blue staining-based hemocytometric analysis", "type": "functional", "conditions": "HL-60, 48 h", "method_in_brief": "as §1"}, "[5]": {"tested_on": "K562", "assay": "Cell cycle arrest in human K562 cells expressing Bcr-Abl assessed as accumulation at subG0-G1 phase at 30 uM after 24 hrs by propidium iodide staining-based flow cytometry (reference value: 3.21 +/- 0.4%)", "type": "functional", "method_in_brief": "as §2"}, "[6]": {"assay": "Cytotoxicity against human HL60R cells expressing p-glycoprotein assessed as growth inhibition after 48 hrs by trypan blue staining-based hemocytometric analysis", "type": "functional", "method_in_brief": "as §1"}, "[7]": {"tested_on": "HepG2", "assay": "Cytotoxicity against human HepG2 cells assessed as growth inhibition after 48 hrs by trypan blue staining-based hemocytometric analysis", "type": "functional", "conditions": "HepG2, 48 h", "method_in_brief": "as §1"}, "[8]": {"tested_on": "K562", "assay": "Cell cycle arrest in human K562 cells expressing Bcr-Abl assessed as accumulation at G2-M phase at 30 uM after 24 hrs by propidium iodide staining-based flow cytometry (reference value: 12.16 +/- 2.2%)", "type": "functional", "method_in_brief": "as §2"}, "[9]": {"tested_on": "K562", "assay": "Cytotoxicity against human K562 cells expressing Bcr-Abl assessed as growth inhibition after 48 hrs by trypan blue staining-based hemocytometric analysis", "type": "functional", "conditions": "K562, 48 h", "method_in_brief": "as §1"}, "[10]": {"tested_on": "K562", "assay": "Cell cycle arrest in human K562 cells expressing Bcr-Abl assessed as accumulation at G0-G1 phase at 30 uM after 24 hrs by propidium iodide staining-based flow cytometry (reference value: 44.65 +/- 6.8%)", "type": "functional", "method_in_brief": "as §2"}, "[11]": {"tested_on": "K562", "assay": "Cell cycle arrest in human K562 cells expressing Bcr-Abl assessed as accumulation at S phase at 30 uM after 24 hrs by propidium iodide staining-based flow cytometry (reference value: 43.19 +/- 7%)", "type": "functional", "method_in_brief": "as §2"}, "[12]": {"tested_on": "K562", "assay": "Cell cycle arrest in human K562 cells expressing Bcr-Abl assessed as accumulation at subG0-G1 phase at 30 uM after 48 hrs by propidium iodide staining-based flow cytometry (reference value: 3.21 +/- 0.4%)", "type": "functional", "method_in_brief": "as §2"}, "[13]": {"tested_on": "K562", "assay": "Cell cycle arrest in human K562 cells expressing Bcr-Abl assessed as accumulation at G0-G1 phase at 30 uM after 48 hrs by propidium iodide staining-based flow cytometry (reference value: 44.65 +/- 6.8%)", "type": "functional", "method_in_brief": "as §2"}, "[14]": {"assay": "Induction of apoptosis in human HL60R cells expressing p-glycoprotein after 48 hrs by acridine orange/ethidium bromide staining-based fluorescence microscopic analysis", "type": "functional, cell-based", "method_in_brief": "(§3)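 After 48 h exposure to various concentrations, 2 × 10⁵ cells centrifuged (300 × g) and resuspended in acridine orange/ethidium bromide dye mixture. Examined under oil immersion, 100× objective, by fluorescence microscopy. Live cells take up acridine orange (green) and exclude ethidium bromide (red); apoptotic and necrotic cells scored morphologically.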"}, "[15]": {"tested_on": "HL-60", "assay": "Induction of apoptosis in human HL60 cells after 48 hrs by acridine orange/ethidium bromide staining-based fluorescence microscopic analysis", "type": "functional, cell-based", "conditions": "HL-60, 48 h", "method_in_brief": "as §3"}, "[16]": {"tested_on": "HepG2", "assay": "Induction of apoptosis in human HepG2 cells after 48 hrs by acridine orange/ethidium bromide staining-based fluorescence microscopic analysis", "type": "functional, cell-based", "conditions": "HepG2, 48 h", "method_in_brief": "as §3"}, "[17]": {"tested_on": "K562", "assay": "Induction of apoptosis in human K562 cells expressing Bcr-Abl after 48 hrs by acridine orange/ethidium bromide staining-based fluorescence microscopic analysis", "type": "functional, cell-based", "conditions": "K562, 48 h", "method_in_brief": "as §3"}},
  "data": [
    {"smiles": "Cn1nnc2c(C(N)=O)ncn2c1=O", "note": "[TEMOZOLOMIDE]", "values": [
      {"measurement": "IC50", "setting": "[1]", "value": 1720, "unit": "µM"}
    ]},
    {"smiles": "CN1C(=O)N(CCCl)N=Nc2c(C(F)(F)F)nn(-c3ccccc3)c21", "values": [
      {"measurement": "Activity", "setting": "[2]", "value": 44.24, "unit": "%"},
      {"measurement": "Activity", "setting": "[3]", "value": 14.79, "unit": "%"},
      {"measurement": "GI50", "setting": "[4]", "value": 9, "unit": "µM"},
      {"measurement": "Activity", "setting": "[5]", "value": 15, "unit": "%"},
      {"measurement": "GI50", "setting": "[6]", "value": 14, "unit": "µM"},
      {"measurement": "GI50", "setting": "[7]", "value": 26, "unit": "µM"},
      {"measurement": "Activity", "setting": "[8]", "value": 12.45, "unit": "%"},
      {"measurement": "GI50", "setting": "[9]", "value": 18, "unit": "µM"},
      {"measurement": "Activity", "setting": "[10]", "value": 43.96, "unit": "%"},
      {"measurement": "Activity", "setting": "[11]", "value": 43.59, "unit": "%"},
      {"measurement": "Activity", "setting": "[12]", "value": 38.35, "unit": "%"},
      {"measurement": "Activity", "setting": "[13]", "value": 40.97, "unit": "%"},
      {"measurement": "AC50", "setting": "[14]", "value": 22, "unit": "µM"},
      {"measurement": "AC50", "setting": "[15]", "value": 19, "unit": "µM"},
      {"measurement": "IC50", "setting": "[1]", "value": 2.3, "unit": "µM"},
      {"measurement": "AC50", "setting": "[16]", "value": 43, "unit": "µM"},
      {"measurement": "AC50", "setting": "[17]", "value": 37, "unit": "µM"}
    ]},
    {"smiles": "CN1N=Nc2c(C(F)(F)F)nn(-c3ccccc3)c2N(C)C1=O", "values": [
      {"measurement": "GI50", "setting": "[4]", "value": 21, "unit": "µM"},
      {"measurement": "GI50", "setting": "[6]", "value": 30, "unit": "µM"},
      {"measurement": "GI50", "setting": "[9]", "value": 40, "unit": "µM"},
      {"measurement": "AC50", "setting": "[14]", "value": 38, "unit": "µM"}
    ]},
    {"smiles": "COc1cc([C@@H]2c3cc4c(cc3[C@@H](O[C@@H]3O[C@@H]5CO[C@@H](C)O[C@H]5[C@H](O)[C@H]3O)[C@H]3COC(=O)[C@H]23)OCO4)cc(OC)c1O", "note": "[ETOPOSIDE]", "values": [
      {"measurement": "GI50", "setting": "[4]", "value": 0.4, "unit": "µM"},
      {"measurement": "GI50", "setting": "[6]", "value": "> 400", "unit": "µM"}
    ]},
    {"smiles": "COc1cccc2c1C(=O)c1c(O)c3c(c(O)c1C2=O)C[C@@](O)(C(C)=O)C[C@@H]3O[C@H]1C[C@H](N)[C@H](O)[C@H](C)O1", "note": "[DAUNORUBICIN]", "values": [
      {"measurement": "GI50", "setting": "[4]", "value": 0.1, "unit": "µM"},
      {"measurement": "GI50", "setting": "[6]", "value": 38, "unit": "µM"}
    ]}
  ]
}
